Measurements as given in ChEMBL document CHEMBL3102846 (Eur J Med Chem, 2014).
Activity calls are given as the source filed them. No cut-off for these calls is given here.

How the values were obtained:
[1] = Inhibition of Wnt3A/beta-catenin signaling-mediated Tcf4 transcriptional activity in human HEK293T cells at dual luciferase reporter gene assay EC50 after 24 hrs by FOPglow reporter gene assay; design: scale not given: the % may be the effect or the level left
[2] = Inhibition of Wnt3A/beta-catenin signaling in HEK293 cells at 5 uM after 24 hrs by firefly/renilla dual luciferase reporter gene assay relative to vehicle-treated control; type: cell-based; design: scale not given: the % may be the effect or the level left; conditions: Homo sapiens
Procedure, shortened: (§1)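 HEK293T cells were co-transfected with TOPglow (or FOPglow) plus pCMV Renilla. At 20 h they were reseeded at 18×10^3/well and treated for 24 h with Wnt-3A conditioned medium (from L-Wnt-3A cells) plus analogs (0.01–20 µM; DMSO ≤0.1%). Firefly/Renilla dual-luciferase ratios were expressed as % of DMSO under Wnt-3A. EC50 was taken from sigmoidal concentration–response fits; three independent experiments.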

[3] = Inhibition of Wnt3A/beta-catenin signaling in HEK293 cells at 1 uM after 24 hrs by firefly/renilla dual luciferase reporter gene assay relative to vehicle-treated control; type: cell-based; design: scale not given: the % may be the effect or the level left; conditions: Homo sapiens
Procedure, shortened: as §1

[4] = Inhibition of Wnt3A/beta-catenin signaling in HEK293 cells after 24 hrs by firefly/renilla dual luciferase reporter gene assay; type: cell-based; conditions: Homo sapiens, HEK293, 24 h
Procedure, shortened: as §1

HEK293T (human) = assay: Cytotoxicity against human HEK293T cells at dual luciferase reporter gene assay EC50 after 24 hrs by MTS assay
[5] = Inhibition of Wnt3A/beta-catenin signaling in HEK293 cells at 10 uM after 24 hrs by firefly/renilla dual luciferase reporter gene assay relative to vehicle-treated control; type: cell-based; design: scale not given: the % may be the effect or the level left; conditions: Homo sapiens
Procedure, shortened: as §1

[6] = Inhibition of Wnt3A/beta-catenin signaling in HEK293 cells after 24 hrs by firefly/renilla dual luciferase reporter gene assay relative to curcumin; type: cell-based; conditions: Homo sapiens
Procedure, shortened: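 EC50s came from the HEK293T TOPglow/Renilla dual-luciferase assay with Wnt-3A conditioned medium and 24 h compound exposure (0.01–20 µM), using sigmoidal fits; three independent experiments.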

[7] = Inhibition of Wnt3A/beta-catenin signaling in human U2OS cells assessed as reduction in nuclear beta-catenin accumulation at 5 uM after 24 hrs by Western blot analysis; type: cell-based
Procedure, shortened: (§2)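 U2OS cells were pretreated with analogs for 24 h, and cytoplasmic and nuclear fractions were prepared for β-catenin immunoblotting. α-Tubulin (cytoplasmic) and lamin A/C (nuclear) were loading references. Bands were quantified by densitometry and expressed as % of DMSO-treated cells, with at least triplicate experiments.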

[8] = Inhibition of Wnt3A/beta-catenin signaling in HEK293 cells at 20 uM after 24 hrs by firefly/renilla dual luciferase reporter gene assay relative to vehicle-treated control; type: cell-based; design: scale not given: the % may be the effect or the level left; conditions: Homo sapiens
Procedure, shortened: as §1

[9] = Inhibition of Wnt3A/beta-catenin signaling-mediated Tcf4 transcriptional activity in human U2OS cells at 1 uM after 24 hrs by FOPglow reporter gene assay; type: cell-based
Procedure, shortened: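 U2OS cells (1.0×10^5/well, 90–95% confluent) were co-transfected with TOPglow or FOPglow (0.3 µg) plus pCMV Renilla. At 20 h they were treated for 24 h with Wnt-3A conditioned medium and analogs. Firefly luciferase was normalized to Renilla and expressed as % of DMSO-treated samples; mean ± S.E.M of three independent experiments.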

[10] = Inhibition of Wnt3A/beta-catenin signaling in human U2OS cells assessed as effect on cytoplasmic beta-catenin level at 5 uM after 24 hrs by Western blot analysis; type: cell-based
Procedure, shortened: as §2

Row | EC50 [4] [µM] | Compound | activity [1] [%] | activity [2] [%] | activity [3] [%] | Activity (HEK293T (human)) [%] | activity [5] [%] | fold change (FC) [6] | inhibition [7] | activity [8] [%] | inhibition [9] [%] | inhibition [10]
1 | 8.3 | COc1ccc(/C=C/C(=O)/C=C(O)/C=C/c2ccc(OC)c(OC)c2)cc1OC | 118 | 70 | 102 | 41.6 | 46.5 | 2.5 | – | – | – | –
2 | 0.8 | O=C1/C(=C/c2ccc(O)cc2)CCC/C1=C\c1ccc(O)cc1 | 85.1 | 26.9 | 51.9 | – | 26.3 | 25.8 | inactive | 16.7 | 25.7 | inactive
3 | – | O=C(/C=C/c1ccc(O)cc1)c1ccc(O)cc1 | – | 89.6 | 92.7 | – | 70.9 | – | – | 68.3 | – | –
4 | – | COc1ccc(/C=C/C(=O)/C=C(O)/C=C/c2ccc(OC)c(O)c2)cc1O | – | 110 | 99.7 | – | 105 | – | – | 113 | – | –
5 | – | O=C(/C=C/c1ccc(O)cc1)CC(=O)/C=C/c1ccc(O)cc1 | – | 77.7 | 100 | – | 72.5 | – | – | 69.1 | – | –
6 | – | O=C(/C=C/c1ccccc1)/C=C/c1ccccc1 | – | 82.7 | 93 | – | 79.7 | – | – | 77.9 | – | –
7 | – | O=C(/C=C(O)/C=C/c1ccccc1)/C=C/c1ccccc1 | – | 104 | 109 | – | 107 | – | – | 97.2 | – | –
8 | – | O=C1/C(=C/c2ccccc2F)CC/C1=C\c1ccccc1F | – | 75.7 | 80 | – | 85.3 | – | – | 72.8 | – | –
9 | – | O=C1/C(=C/c2cccc(F)c2)CCC/C1=C\c1cccc(F)c1 | – | 119 | 96.1 | – | 105 | – | – | 104 | – | –
10 | – | O=C1/C(=C/c2cccc(F)c2)CC/C1=C\c1cccc(F)c1 | – | 119 | 124 | – | 109 | – | – | 103 | – | –
11 | 2 | O=C1/C(=C/c2ccccc2)CCC/C1=C\c1ccccc1 [2,6-DIBENZYLIDENECYCLOHEXANONE] | 90.7 | 49.6 | 85.8 | 100 | 40.6 | 10.1 | – | 39 | – | –
12 | – | COc1cc(/C=C/C(=O)/C=C/c2ccc(O)c(OC)c2)ccc1O | – | 111 | 118 | – | 110 | – | – | 90.4 | – | –
13 | 2.6 | COc1cc(/C=C2\CCC/C(=C\c3ccc(O)c(OC)c3)C2=O)ccc1O [CYCLOVALONE] | 87.6 | 28.9 | 86.1 | – | 21.3 | 7.9 | – | – | – | –
14 | 0.5 | COc1ccc(/C=C2\CC/C(=C\c3ccc(OC)c(O)c3)C2=O)cc1O | 110 | 45 | 52.6 | 86.9 | 39.5 | 40.4 | inactive | 39.2 | 25.7 | inactive
15 | 3.9 | COc1ccc(/C=C/C(=O)c2ccc(OC)c(O)c2)cc1O | 131 | 53.9 | 95.7 | 87.2 | 42 | 5.3 | – | 25.7 | – | –
16 | – | O=C1/C(=C/c2ccc(F)cc2)CC/C1=C\c1ccc(F)cc1 | – | 112 | 120 | – | 105 | – | – | 108 | – | –
17 | – | O=C(/C=C(O)/C=C/c1ccc(F)c(F)c1)/C=C/c1ccc(F)c(F)c1 | – | 92.2 | 83.3 | – | 89.2 | – | – | 93.1 | – | –
18 | – | COc1cccc(/C=C/C(=O)/C=C(O)/C=C/c2cccc(OC)c2)c1 | – | 107 | 97.7 | – | 108 | – | – | 101 | – | –

Row | EC50 [4] [µM] | Compound | activity [1] [%] | activity [2] [%] | activity [3] [%] | Activity (HEK293T (human)) [%] | activity [5] [%] | fold change (FC) [6] | inhibition [7] | activity [8] [%] | inhibition [9] [%] | inhibition [10]
19 | 0.9 | O=C1/C(=C/c2ccccc2F)CCC/C1=C\c1ccccc1F | 93 | 21.9 | 57.7 | 87 | 14.5 | 22.8 | – | 20.9 | – | –
20 | – | COc1cccc(/C=C2\CCC/C(=C\c3cccc(OC)c3)C2=O)c1 | – | 60.7 | 93.3 | – | 72.7 | – | – | 81.5 | – | –
21 | – | O=C(/C=C/c1ccc(F)c(F)c1)/C=C/c1ccc(F)c(F)c1 | – | 100 | 103 | – | 110 | – | – | 111 | – | –
22 | – | O=C1/C(=C/c2ccc(F)c(F)c2)CC/C1=C\c1ccc(F)c(F)c1 | – | 73.1 | 71 | – | 60.2 | – | – | 59.5 | – | –
23 | 15.9 | COc1ccc(/C=C2\CCC/C(=C\c3ccc(OC)c(OC)c3)C2=O)cc1OC | 104 | 64.3 | 97.7 | 62.1 | 62.8 | 1.3 | – | 40.8 | – | –
24 | 11 | O=C(/C=C/c1ccccc1)c1ccccc1 [CHALCONE] | 112 | 90.6 | 102 | – | 69 | 1.9 | – | 18.9 | – | –
25 | – | COc1ccc(/C=C/C(=O)/C=C/c2ccc(OC)c(OC)c2)cc1OC | – | 108 | 107 | – | 109 | – | – | 103 | – | –
26 | 17.1 | COc1ccc(/C=C2\CC/C(=C\c3ccc(OC)c(OC)c3)C2=O)cc1OC | 85.2 | 65.9 | 88.9 | – | 55.5 | 1.2 | – | 39.2 | – | –
27 | – | O=C1/C(=C/c2ccc(F)c(F)c2)CCC/C1=C\c1ccc(F)c(F)c1 | – | 126 | 94.5 | – | 118 | – | – | 114 | – | –
28 | 3.1 | O=C1/C(=C/c2ccccc2)CC/C1=C\c1ccccc1 | 82.9 | 41.5 | 82.7 | 83.5 | 25.3 | 6.7 | – | 18.4 | – | –
29 | – | O=C1/C(=C/c2ccc(F)cc2)CCC/C1=C\c1ccc(F)cc1 | – | 65.2 | 70.3 | – | 61.6 | – | – | 60.2 | – | –
30 | – | COc1cccc(/C=C/C(=O)c2cccc(OC)c2)c1 | – | 108 | 107 | – | 111 | – | – | 72.9 | – | –
31 | – | O=C(/C=C/c1ccc(F)c(F)c1)c1ccc(F)c(F)c1 | – | 112 | 117 | – | 90.2 | – | – | 59.1 | – | –
32 | – | COc1cc(/C=C/C(=O)c2ccc(O)c(OC)c2)ccc1O | – | 115 | 112 | – | 86.9 | – | – | 69.6 | – | –
33 | 5.9 | COc1cc(/C=C2\CC/C(=C\c3ccc(O)c(OC)c3)C2=O)ccc1O | 90.8 | 54.1 | 91.6 | – | 37.5 | 3.5 | – | 13.3 | – | –
34 | – | COc1ccc(/C=C/C(=O)c2ccc(OC)c(OC)c2)cc1OC | – | 86.6 | 95 | – | 60.3 | – | – | 41.6 | – | –
35 | – | COc1cccc(/C=C2\CC/C(=C\c3cccc(OC)c3)C2=O)c1 | – | 72.7 | 92.3 | – | 72 | – | – | 61.3 | – | –
36 | – | COc1cccc(/C=C/C(=O)/C=C/c2cccc(OC)c2)c1 | – | 114 | 100 | – | 103 | – | – | 103 | – | –
